pIC50: −log10 of the molar value.
Legend:
[1] = target: Serine/threonine-protein kinase pim-1 (Homo sapiens, UniProt P11309); experiment: Inhibition of PIM1
[2] = target: Ribosomal protein S6 kinase alpha-3 (Homo sapiens, UniProt P51812); experiment: Inhibition of Rsk2
[3] = target: RAC-beta serine/threonine-protein kinase (Homo sapiens, UniProt P31751); experiment: Inhibition of Akt2
[4] = target: RAC-alpha serine/threonine-protein kinase (Homo sapiens, UniProt P31749); experiment: Inhibition of Akt1
RAC-alpha serine/threonine-protein kinase, sequence (P31749 whole entry): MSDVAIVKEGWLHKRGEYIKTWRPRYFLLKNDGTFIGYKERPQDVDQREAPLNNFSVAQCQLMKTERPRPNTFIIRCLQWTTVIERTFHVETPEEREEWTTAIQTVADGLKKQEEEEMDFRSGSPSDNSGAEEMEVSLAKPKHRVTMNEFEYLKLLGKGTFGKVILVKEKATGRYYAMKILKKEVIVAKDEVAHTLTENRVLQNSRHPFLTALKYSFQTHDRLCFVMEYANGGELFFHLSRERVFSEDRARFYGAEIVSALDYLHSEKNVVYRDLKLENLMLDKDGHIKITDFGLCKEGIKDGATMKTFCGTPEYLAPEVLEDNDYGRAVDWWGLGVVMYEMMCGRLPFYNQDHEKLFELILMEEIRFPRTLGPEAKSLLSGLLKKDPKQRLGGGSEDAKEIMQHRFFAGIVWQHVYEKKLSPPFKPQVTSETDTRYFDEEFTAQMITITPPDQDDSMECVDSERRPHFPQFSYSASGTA

[5] = Inhibition of PKA
[6] = Inhibition of p70S6K-mediated S6 phosphorylation in human A549 cells after 3 hrs by chemiluminescence assay; assay type: cell-based; conditions: A549, 3 h
In short: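 A549 cells seeded at 7.5 × 10^3/well in DMEM with 10% FBS and 1% non-essential amino acids, grown 48 h at 37 °C, then exposed 3 h to compound ([…], triplicate, 0.2% DMSO). Fixed in formaldehyde, blocked, probed overnight at 4 °C with anti-phospho-S6 (Ser240/244) or anti-total-S6, then HRP secondary; chemiluminescent ELISA read-out.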

[7] = target: Ribosomal protein S6 kinase beta-1 (Homo sapiens, UniProt P23443, D18H/T412E); experiment: Inhibition of human p70S6K D18H and T412E mutant using RRRLSSLRA as substrate after 3 hrs by luciferase-luciferin-coupled chemiluminescence assay
Ribosomal protein S6 kinase beta-1, sequence (P23443 whole entry D18H/T412E): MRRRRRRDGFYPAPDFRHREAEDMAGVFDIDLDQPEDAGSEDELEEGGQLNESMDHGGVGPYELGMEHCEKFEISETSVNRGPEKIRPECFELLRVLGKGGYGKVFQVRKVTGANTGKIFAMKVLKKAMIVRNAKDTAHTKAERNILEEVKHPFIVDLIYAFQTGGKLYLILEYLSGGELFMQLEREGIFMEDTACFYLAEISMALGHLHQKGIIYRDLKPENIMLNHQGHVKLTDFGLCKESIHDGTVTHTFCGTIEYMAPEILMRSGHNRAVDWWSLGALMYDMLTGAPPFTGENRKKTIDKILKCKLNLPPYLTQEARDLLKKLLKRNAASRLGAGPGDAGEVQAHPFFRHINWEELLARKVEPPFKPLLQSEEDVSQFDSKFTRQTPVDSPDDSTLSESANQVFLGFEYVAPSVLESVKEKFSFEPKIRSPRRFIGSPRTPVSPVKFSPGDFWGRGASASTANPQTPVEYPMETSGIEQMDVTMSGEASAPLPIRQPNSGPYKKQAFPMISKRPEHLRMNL

PC-3 [8] = experiment: Antitumor activity against human PC3 cells xenografted in mouse assessed as tumor growth inhibition compound administered po bid for 14 days; assay type: functional, organism-based
In short: (§1)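 PC3 prostate carcinoma xenografts in mice; compound given orally at 30, 100 or 300 mg/kg twice daily for 14 days; tumor growth inhibition recorded.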

PC-3 [9] = experiment: Antitumor activity against human PC3 cells xenografted in mouse assessed as tumor growth inhibition at 30 mg/kg, po bid for 14 days; assay type: functional; conditions: PC-3, 336 h, read-out: GI; in short: as §1
Rattus norvegicus [10] = experiment: Dose normalized AUC in rat at 2.5 mg/kg, po; assay type: ADME, organism-based; parameters: dose 2.5 mg/kg, route oral; conditions: in vivo
Rattus norvegicus [11] = experiment: Dose normalized AUC in rat at 2.5 mg/kg, iv; assay type: ADME, organism-based; parameters: dose 2.5 mg/kg, route intravenous; conditions: in vivo
PC-3 [12] = experiment: Antitumor activity against human PC3 cells xenografted in mouse assessed as tumor growth inhibition at 100 mg/kg, po bid for 14 days; assay type: functional; conditions: PC-3, 336 h, read-out: GI; in short: as §1
[13] = Cmax in rat at 2.5 mg/kg, iv; assay type: ADME, organism-based; parameters: dose 2.5 mg/kg, route intravenous; conditions: in vivo
Mus musculus = experiment: Inhibition of p70S6K-mediated S6 phosphorylation in human PC3 cells xenografted in mouse at 100 mg/kg, po; assay type: functional; conditions: PC-3
[14] = Clearance in rat at 2.5 mg/kg, iv and 2.5 mg/kg, po; assay type: ADME, organism-based; conditions: in vivo
[15] = Half life in rat at 2.5 mg/kg, po; assay type: ADME, organism-based; parameters: dose 2.5 mg/kg, route oral; conditions: in vivo
[16] = Volume of distribution in rat at 2.5 mg/kg, iv and 2.5 mg/kg, po; assay type: ADME, organism-based; conditions: in vivo
[17] = Half life in rat at 2.5 mg/kg, iv; assay type: ADME, organism-based; parameters: dose 2.5 mg/kg, route intravenous; conditions: in vivo
[18] = Cmax in rat at 2.5 mg/kg, po; assay type: ADME, organism-based; parameters: dose 2.5 mg/kg, route oral; conditions: in vivo
PC-3 [19] = experiment: Antitumor activity against human PC3 cells xenografted in mouse assessed as tumor growth inhibition at 300 mg/kg, po bid for 14 days; assay type: functional; conditions: PC-3, 336 h, read-out: GI; in short: as §1
[20] = Oral bioavailability in rat at 2.5 mg/kg; assay type: ADME, organism-based; conditions: in vivo

Ribosomal protein S6 kinase alpha-3, sequence (P51812 whole entry): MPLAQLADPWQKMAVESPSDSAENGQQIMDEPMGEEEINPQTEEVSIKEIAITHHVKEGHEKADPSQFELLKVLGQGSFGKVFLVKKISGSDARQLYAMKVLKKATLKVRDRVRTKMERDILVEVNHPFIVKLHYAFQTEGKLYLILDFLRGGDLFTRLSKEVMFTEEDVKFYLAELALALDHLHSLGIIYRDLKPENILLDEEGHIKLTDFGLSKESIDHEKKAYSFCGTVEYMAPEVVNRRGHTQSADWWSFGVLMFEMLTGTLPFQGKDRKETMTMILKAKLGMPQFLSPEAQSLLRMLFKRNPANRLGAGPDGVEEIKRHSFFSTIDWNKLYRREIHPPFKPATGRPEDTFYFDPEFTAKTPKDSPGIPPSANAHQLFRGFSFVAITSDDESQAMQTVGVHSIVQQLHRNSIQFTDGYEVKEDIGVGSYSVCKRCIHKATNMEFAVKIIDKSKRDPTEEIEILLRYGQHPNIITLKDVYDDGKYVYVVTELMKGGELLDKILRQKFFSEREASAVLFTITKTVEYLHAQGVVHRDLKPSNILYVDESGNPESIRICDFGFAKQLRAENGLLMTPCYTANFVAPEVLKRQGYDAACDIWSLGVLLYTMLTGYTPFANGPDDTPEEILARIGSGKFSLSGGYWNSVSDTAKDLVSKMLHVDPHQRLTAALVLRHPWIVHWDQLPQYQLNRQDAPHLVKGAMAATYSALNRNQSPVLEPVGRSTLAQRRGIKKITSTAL
RAC-beta serine/threonine-protein kinase, sequence (P31751 whole entry): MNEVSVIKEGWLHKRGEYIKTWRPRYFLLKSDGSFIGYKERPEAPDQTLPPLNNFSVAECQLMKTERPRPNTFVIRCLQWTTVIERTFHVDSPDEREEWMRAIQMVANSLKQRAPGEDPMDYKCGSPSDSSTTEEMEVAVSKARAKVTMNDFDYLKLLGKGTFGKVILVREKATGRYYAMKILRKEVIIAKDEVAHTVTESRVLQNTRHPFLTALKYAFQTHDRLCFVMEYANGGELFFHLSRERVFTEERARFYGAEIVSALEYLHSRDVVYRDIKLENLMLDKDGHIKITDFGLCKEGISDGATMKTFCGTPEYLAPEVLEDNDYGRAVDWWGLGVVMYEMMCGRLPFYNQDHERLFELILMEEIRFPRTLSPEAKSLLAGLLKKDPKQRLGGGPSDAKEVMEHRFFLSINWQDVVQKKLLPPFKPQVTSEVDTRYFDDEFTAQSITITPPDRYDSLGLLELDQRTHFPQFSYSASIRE
Serine/threonine-protein kinase pim-1, sequence (P11309 whole entry): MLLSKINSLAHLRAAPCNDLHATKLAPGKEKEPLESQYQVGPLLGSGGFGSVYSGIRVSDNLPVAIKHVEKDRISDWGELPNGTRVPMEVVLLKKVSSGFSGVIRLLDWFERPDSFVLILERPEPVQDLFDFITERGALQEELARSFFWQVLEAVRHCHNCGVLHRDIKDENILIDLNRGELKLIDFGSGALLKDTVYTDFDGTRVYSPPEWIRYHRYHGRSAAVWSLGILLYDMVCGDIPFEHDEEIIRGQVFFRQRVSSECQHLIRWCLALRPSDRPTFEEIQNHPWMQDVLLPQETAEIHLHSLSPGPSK

Row | pIC50 [6] | pIC50 [7] | Compound | further results
1 | 7.37 | 8.70 | Cc1c(NCCN(C)C)cc(Cl)cc1N1CCN(c2ncnc3[nH]nc(Br)c23)CC1 | pIC50 [1]: > 6.30; pIC50 [2]: 6.61; pIC50 [3]: 6.51; pIC50 [4]: 7.28; pIC50 [5]: 7.60
2 | 7.35 | 8.70 | CCc1n[nH]c2ncnc(N3CCN(c4cc(Cl)cc(NCCN(C)C)c4C)CC3)c12 | growth inhibition (GI) (PC-3 [8]): Dose-dependent effect; inhibition in vivo at 30 mg/kg (PC-3 [9]): 21%; AUC/dose (Rattus norvegicus [10]): 0.45 µM·kg·h/mg; AUC/dose (Rattus norvegicus [11]): 1.72 µM·kg·h/mg; pIC50 [2]: 7.17; inhibition in vivo at 100 mg/kg (PC-3 [12]): 49%; Cmax [13]: 1.47 µM; pIC50 [3]: 5.52; inhibition in vivo at 100 mg/kg (Mus musculus): > 60%; clearance [14]: 1.04 L/h/kg; pIC50 [4]: 6.43; half-life [15]: 3.3 h; Vd [16]: 3.7 L/kg; pIC50 [5]: 7.38; half-life [17]: 2.9 h; Cmax [18]: 0.15 µM; inhibition in vivo at 300 mg/kg (PC-3 [19]): 69%; bioavailability [20]: 23%
3 |  | 8.52 | Cc1ccc(Cl)cc1N1CCN(c2ncnc(N)c2[N+](=O)[O-])CC1 | 
4 | 7.39 | 7.54 | Cc1ccc(Cl)cc1N1CCN(c2ncnc3[nH]nc(C(F)(F)F)c23)CC1 | 
5 | 6.84 | 8.22 | CCc1n[nH]c2ncnc(N3CCN(c4cc(Cl)cc(OCCN(C)C)c4C)CC3)c12 | 
6 |  | < 5.70 | Cc1c(N)ncnc1N1CCN(c2cccc(Cl)c2)CC1 | 
7 | 6.47 | 7.96 | CCc1n[nH]c2ncnc(N3CCN(c4cc(Cl)cc(OCCN(CC)CC)c4C)CC3)c12 | 
8 | 7.30 | 8.40 | Cc1c(NCCN(C)C)cc(Cl)cc1N1CCN(c2ncnc3[nH]nc(C(F)(F)F)c23)CC1 | pIC50 [2]: 7.62; pIC50 [3]: 6.32; pIC50 [4]: 7.13; pIC50 [5]: 8.22
9 | 6.30 | 8.05 | Cc1ccc(Cl)cc1N1CCN(c2ncnc3[nH]nc(C)c23)CC1 | 
10 | 6.56 | 8.22 | CCCc1n[nH]c2ncnc(N3CCN(c4cc(Cl)ccc4C)CC3)c12 | 
11 | 6.68 | 7.80 | Cc1ccc(Cl)cc1N1CCN(c2ncnc3[nH]nc(C(C)C)c23)CC1 | 
12 |  | 6.71 | Clc1cccc(N2CCN(c3[nH]cnc4ncnc3-4)CC2)c1 | 
13 | 5.95 | 7.89 | Cc1ccc(Cl)cc1N1CCN(c2ncnc3[nH]ncc23)CC1 | 
14 | 7.10 | 8.52 | CCc1n[nH]c2ncnc(N3CCN(c4cc(Cl)cc(NCCN5CCCC5)c4C)CC3)c12 | 
15 |  | 6.79 | Clc1cccc(N2CCN(c3ncnc4[nH]ccc34)CC2)c1 | 
16 | 6.74 | 8.52 | CCc1n[nH]c2ncnc(N3CCN(c4cc(Cl)cc(NCCN(CC)CC)c4C)CC3)c12 | 
17 | 6.68 | 8.52 | CCc1n[nH]c2ncnc(N3CCN(c4cc(Cl)cc(CCCN(CC)CC)c4C)CC3)c12 | 
18 | 6.82 | 8.70 | CCc1n[nH]c2ncnc(N3CCN(c4cc(Cl)cc(CCCN5CCCC5)c4C)CC3)c12 | 
19 |  | < 5.70 | Nc1cc(N2CCN(c3cccc(Cl)c3)CC2)ncn1 | 
20 |  | < 5.70 | Cc1nc(N2CCN(c3cc(Cl)ccc3C)CC2)c2cn[nH]c2n1 | 
21 | 7.07 | 8.15 | Cc1ccc(Cl)cc1N1CCN(c2ncnc3[nH]nc(Br)c23)CC1 | 
22 | 6.82 | 8.22 | CCc1n[nH]c2ncnc(N3CCN(c4cc(Cl)ccc4C)CC3)c12 | AUC/dose (Rattus norvegicus [10]): 0.02 µM·kg·h/mg; AUC/dose (Rattus norvegicus [11]): 1.74 µM·kg·h/mg; Cmax [13]: 6.29 µM; clearance [14]: 1.55 L/h/kg; half-life [15]: 1.4 h; Vd [16]: 6.3 L/kg; half-life [17]: 7.1 h; Cmax [18]: 0.03 µM; bioavailability [20]: 2%
23 | 6.61 | 8.30 | CCc1n[nH]c2ncnc(N3CCN(c4cc(Cl)cc(OCCN5CCCC5)c4C)CC3)c12 | 
24 |  | 7.07 | Nc1ncnc(N2CCN(c3cccc(Cl)c3)CC2)c1[N+](=O)[O-] | 
25 |  | 6.97 | Clc1cccc(N2CCN(c3ncnc4[nH]ncc34)CC2)c1 | 

— ChEMBL document CHEMBL2010702, “Design and evaluation of a series of pyrazolopyrimidines as p70S6K inhibitors” (Bioorg Med Chem Lett, 2012)
